Laboratory results: ChEMBL document CHEMBL1157979, “Chromone derivatives from the filamentous fungus Lachnum sp. BCC 2424” (J Nat Prod, 2006)
Values after ≈ are worked out from the molar mass of the structure shown. Active and inactive are the calls of the source. The rule behind the calls is not given here.

Assays:
[1] = tested on: Mycobacterium tuberculosis; assay: Antimicrobial activity against Mycobacterium tuberculosis H37Ra by Microplate Alamar blue assay; type: functional
Method in brief: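 Whole-cell growth inhibition of M. tuberculosis H37Ra read by Microplate Alamar Blue Assay; value reported as minimum inhibitory concentration; isoniazid and kanamycin sulfate as reference drugs.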

BC1 = assay: (§1) Cytotoxicity against human BC1 cells by MTT assay; type: functional, cell-based
KB = assay: Cytotoxicity against human KB cells by MTT assay; type: functional, cell-based
Candida albicans = assay: Antifungal activity against Candida albicans by MTT assay; type: functional, organism-based
Method in brief: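 Tested against Candida albicans strain ATCC 90028 with a modified colorimetric method that uses tetrazolium salt (MTT) reduction as the read-out.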

Plasmodium falciparum = assay: Antimalarial activity after 42 hrs against Plasmodium falciparum K1; settings: K1, 42 h
[2] = as §1; type: functional, cell-based

SMILES | Activity [1] | Activity (BC1) | Activity (KB) | Activity (Candida albicans) | MIC [1] [µg/mL] | also measured
CC(=O)C[C@]1(O)C(=O)c2c(O)cc(CO)cc2O[C@@]1(C)[C@@H]1CCC(=O)O1 | inactive | inactive | inactive | inactive | – | –
C[C@]1([C@@H]2CCC(=O)O2)CC(=O)c2c(O)cc(CO)cc2O1 | inactive | inactive | inactive | inactive | – | –
Cc1cc(O)c2c(=O)c(O)c(C)oc2c1 | inactive | inactive | inactive | inactive | – | –
C[C@H]1[C@@H](O)O[C@@H]2O[C@@]3(C)CC[C@H]4[C@H](C)CC[C@@H]1[C@@]24OO3 [ARTENIMOL] | – | – | – | – | – | IC50 (Plasmodium falciparum): 3.7 nM
Cc1c2ccncc2c(C)c2c1[nH]c1ccccc12 [ELLIPTECINE] | – | – | – | – | – | IC50 [2]: 0.22 µg/mL (≈ 0.893 µM); IC50 (KB): 0.24 µg/mL (≈ 0.974 µM)
NNC(=O)c1ccncc1 [ISONIAZID] | – | – | – | – | 0.05 (≈ 0.365 µM) | –
NC[C@H]1O[C@H](O[C@H]2[C@H](O)[C@@H](O[C@H]3O[C@H](CO)[C@@H](O)[C@H](N)[C@H]3O)[C@H](N)C[C@@H]2N)[C@H](O)[C@@H](O)[C@@H]1O.O=S(=O)(O)O [KANAMYCIN SULFATE] | – | – | – | – | 2.5 | –
Cc1oc2cc(CO)cc(O)c2c(=O)c1O [LACHNONE B] | – | inactive | inactive | inactive | 200 (≈ 900 µM) | –
C[C@@]1([C@@H]2CCC(=O)O2)Oc2cc(CO)cc(O)c2C(=O)[C@H]1O [LACHNONE D] | – | inactive | inactive | inactive | 200 (≈ 649 µM) | –
